Reference: ChEMBL document CHEMBL4177603 (Bioorg Med Chem Lett, 2017)

Experiments:
[1] = Half-life in iv dosed mouse; assay type: ADME, organism-based; conditions: in vivo
[2] = Renal clearance in dog at 0.3 mg/kg, iv via infusion for 0.5 hrs; assay type: ADME, organism-based, Canis lupus familiaris, Kidney; conditions: in vivo
[3] = biological target: cGMP-inhibited 3',5'-cyclic phosphodiesterase 3B (Homo sapiens) (UniProt Q13370); test: Inhibition of recombinant human PDE3B at 10 uM using [3H]cAMP as substrate measured after 20 mins by scintillation counting method relative to control
[4] = biological target: Angiotensin-converting enzyme (Homo sapiens) (UniProt P12821); test: Inhibition of ACE (unknown origin) at 10 uM by radioligand binding assay relative to control
[5] = Volume of distribution at steady state in dog at 0.3 mg/kg, iv via infusion for 0.5 hrs; assay type: ADME, organism-based, Canis lupus familiaris; conditions: in vivo, read-out: Vdss
[6] = biological target: Type-1 angiotensin II receptor (Homo sapiens) (UniProt P30556); test: Agonist activity at recombinant human AT1 receptor expressed in HEK293 cells assessed as increase in calcium flux at 10 uM by spectrophotometric method relative to control; assay type: functional, cell-based
[7] = Intrinsic clearance in rat liver microsomes; assay type: ADME, microsome; conditions: read-out: CLH
[8] = Volume of distribution at steady state in rat at 0.3 mg/kg, iv via infusion for 1 hr; assay type: ADME, organism-based; conditions: in vivo, read-out: Vdss
[9] = biological target: Beta-2 adrenergic receptor (Homo sapiens) (UniProt P07550); test: Displacement of [3H](-)CGP12177 from recombinant human beta2 receptor at 10 uM after 120 mins by scintillation counting method
[10] = Protein binding in non-human primate plasma assessed as fraction unbound at 2 uM; assay type: ADME, cell-free, Macaca mulatta; conditions: rhesus monkey
[11] = biological target: Acetylcholinesterase (Homo sapiens) (UniProt P22303); test: Inhibition of recombinant human AChE at 10 uM using acetylthiocholine as substrate measured after 30 mins by spectrophotometric method relative to control
[12] = biological target: Histamine H2 receptor (Homo sapiens) (UniProt P25021); test: Agonist activity at recombinant human H2 receptor expressed in CHOK1 cells assessed as increase in cAMP accumulation at 10 uM measured after 30 mins by HTRF assay relative to control; assay type: functional, cell-based
[13] = biological target: Alpha-2B adrenergic receptor (Homo sapiens) (UniProt P18089); test: Agonist activity at recombinant human alpha2b receptor expressed in HEK293 cells assessed as increase in cAMP accumulation at 10 uM measured after 30 mins by HTRF assay relative to control; assay type: functional, cell-based
[14] = biological target: 5-hydroxytryptamine receptor 1A (Homo sapiens) (UniProt P08908); test: Agonist activity at human 5-HT1A receptor expressed in mouse BA/F3 cells assessed as increase in calcium flux at 10 uM by fluorimetric method relative to control; assay type: functional, cell-based
[15] = biological target: Substance-P receptor (Homo sapiens) (UniProt P25103); test: Agonist activity at human NK1 receptor expressed in U373MG cells assessed as increase in calcium flux at 10 uM by fluorimetric method relative to control; assay type: functional, cell-based
[16] = biological target: 5-hydroxytryptamine receptor 3A (Homo sapiens) (UniProt P46098); test: Displacement of [3H]BRL 43694 from recombinant human 5-HT3 receptor at 10 uM measured after 120 mins by scintillation counting method
[17] = Protein binding in dog plasma assessed as fraction unbound; assay type: ADME, cell-free, Canis lupus familiaris
[18] = Unbound clearance in iv dosed mouse plasma; assay type: ADME, organism-based; conditions: in vivo
[19] = biological target: Muscarinic acetylcholine receptor M2 (Homo sapiens) (UniProt P08172); test: Antagonist activity at recombinant human M2 receptor expressed in CHOK1 cells assessed as inhibition of acetylcholine-induced cAMP accumulation at 10 uM measured after 10 mins by HTRF assay relative to control; assay type: functional, cell-based
[20] = biological target: Histamine H1 receptor (Homo sapiens) (UniProt P35367); test: Agonist activity at human H1 receptor expressed in HEK293 cells assessed as increase in calcium flux at 10 uM by fluorimetric method relative to control; assay type: functional, cell-based
[21] = biological target: T1, Muscarinic acetylcholine receptor M1 (Homo sapiens) (UniProt P11229); test: Antagonist activity at human M1 receptor expressed in CHOK1 cells assessed as inhibition of acetylcholine-induced calcium flux at 10 uM by fluorimetric method relative to control; assay type: functional, cell-based
T1 sequence (whole entry): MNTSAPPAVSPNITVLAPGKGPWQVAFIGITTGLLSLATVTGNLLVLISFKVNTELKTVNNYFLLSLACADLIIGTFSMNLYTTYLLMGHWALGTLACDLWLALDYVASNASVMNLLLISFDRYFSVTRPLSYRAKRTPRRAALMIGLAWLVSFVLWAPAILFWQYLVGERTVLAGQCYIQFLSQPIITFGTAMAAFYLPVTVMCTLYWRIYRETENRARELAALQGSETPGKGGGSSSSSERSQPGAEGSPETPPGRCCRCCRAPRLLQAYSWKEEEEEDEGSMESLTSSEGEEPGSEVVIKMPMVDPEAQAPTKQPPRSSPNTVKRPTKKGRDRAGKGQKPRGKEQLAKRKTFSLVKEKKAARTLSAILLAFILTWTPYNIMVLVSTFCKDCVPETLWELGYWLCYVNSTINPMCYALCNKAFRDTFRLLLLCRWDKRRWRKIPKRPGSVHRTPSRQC

[22] = biological target: Kappa-type opioid receptor (Homo sapiens) (UniProt P41145); test: Agonist activity at human KOR assessed as increase in calcium flux at 10 uM by fluorimetric method relative to control; assay type: functional
Rattus norvegicus = species: Rattus norvegicus; test: Displacement of [3H]D888 from L-type calcium channel verapamil binding site in rat brain at 10 uM measured after 120 mins by scintillation counting method
Cytochrome P450 3A4 = Cytochrome P450 3A4 (Homo sapiens, UniProt P08684); test: Inhibition of CYP3A4 (unknown origin); assay type: ADME
Adenosine receptor A1 = Adenosine receptor A1 (Homo sapiens, UniProt P30542); test: Agonist activity at recombinant human adenosine A1 receptor expressed in mouse BA/F3 cells assessed as increase in calcium flux by spectrophotometric method; assay type: functional, cell-based
[23] = biological target: Type-1 angiotensin II receptor (Homo sapiens) (UniProt P30556); test: Antagonist activity at recombinant human AT1 receptor expressed in HEK293 cells assessed as inhibition of angiotensin2-induced calcium flux at 10 uM by spectrophotometric method relative to control; assay type: functional, cell-based
[24] = Cytotoxicity against human THLE cells; assay type: cell-based
[25] = Clearance in iv dosed mouse plasma; assay type: ADME, organism-based
[26] = biological target: Vasopressin V1a receptor (Homo sapiens) (UniProt P37288); test: Agonist activity at human V1A receptor expressed in CHOK1 cells assessed as increase in calcium flux at 10 uM by fluorimetric method relative to control; assay type: functional, cell-based
Homo sapiens = species: Homo sapiens; test: Inhibition of neuronal type nAChR (unknown origin) at 10 uM by radioligand binding assay relative to control
[27] = Terminal half-life in dog at 0.3 mg/kg, iv via infusion for 0.5 hrs; assay type: ADME, organism-based, Canis lupus familiaris; conditions: in vivo, read-out: beta t1/2 (converted)
How it was run: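 Dog IV pharmacokinetics, with half-life reported as two values: α (initial phase) and β (terminal phase) of the disposition profile.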

[28] = biological target: GABA-A receptor; alpha-1/beta-2/gamma-2 (Homo sapiens) (UniProt P14867+P47870+P18507); test: Displacement of [3H]muscimol from recombinant human GABAalpha1beta2gamma2 at 10 uM measured after 120 mins by scintillation counting method; assay type: protein-complex assay

Type-1 angiotensin II receptor (Homo sapiens), sequence (P30556 whole entry): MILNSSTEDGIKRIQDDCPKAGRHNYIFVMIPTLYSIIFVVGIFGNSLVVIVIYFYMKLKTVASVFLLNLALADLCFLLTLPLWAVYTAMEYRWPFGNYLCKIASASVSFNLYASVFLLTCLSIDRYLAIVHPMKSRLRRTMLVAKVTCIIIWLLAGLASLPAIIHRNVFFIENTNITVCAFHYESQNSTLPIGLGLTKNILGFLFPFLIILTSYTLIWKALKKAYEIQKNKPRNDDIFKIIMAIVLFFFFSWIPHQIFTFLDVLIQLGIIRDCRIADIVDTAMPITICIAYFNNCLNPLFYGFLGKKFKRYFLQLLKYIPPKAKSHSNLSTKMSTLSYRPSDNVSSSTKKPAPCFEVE
5-hydroxytryptamine receptor 1A (Homo sapiens), sequence (P08908 whole entry): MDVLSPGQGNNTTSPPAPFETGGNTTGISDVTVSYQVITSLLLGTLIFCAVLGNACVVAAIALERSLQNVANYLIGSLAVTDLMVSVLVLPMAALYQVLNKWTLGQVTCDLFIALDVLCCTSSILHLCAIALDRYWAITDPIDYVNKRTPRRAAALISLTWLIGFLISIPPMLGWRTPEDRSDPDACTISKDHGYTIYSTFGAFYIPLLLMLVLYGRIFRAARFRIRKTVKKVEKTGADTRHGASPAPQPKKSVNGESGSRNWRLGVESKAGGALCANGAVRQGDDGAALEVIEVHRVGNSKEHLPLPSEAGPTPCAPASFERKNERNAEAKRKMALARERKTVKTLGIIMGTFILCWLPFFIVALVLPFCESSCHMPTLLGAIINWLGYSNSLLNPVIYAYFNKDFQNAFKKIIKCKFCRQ
Alpha-2B adrenergic receptor (Homo sapiens), sequence (P18089 whole entry): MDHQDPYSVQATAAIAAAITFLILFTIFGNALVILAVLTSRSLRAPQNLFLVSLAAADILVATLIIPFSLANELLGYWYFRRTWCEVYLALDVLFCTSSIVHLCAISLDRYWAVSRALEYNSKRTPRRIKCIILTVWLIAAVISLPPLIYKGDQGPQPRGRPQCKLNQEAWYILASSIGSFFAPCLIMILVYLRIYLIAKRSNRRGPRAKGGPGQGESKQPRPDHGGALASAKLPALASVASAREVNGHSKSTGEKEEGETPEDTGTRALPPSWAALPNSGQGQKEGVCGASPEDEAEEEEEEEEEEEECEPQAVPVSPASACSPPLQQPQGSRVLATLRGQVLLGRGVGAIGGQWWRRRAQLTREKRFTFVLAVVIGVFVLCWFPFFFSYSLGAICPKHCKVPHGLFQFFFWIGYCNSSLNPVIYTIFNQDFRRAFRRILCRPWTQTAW
Vasopressin V1a receptor (Homo sapiens), sequence (P37288 whole entry, looked up): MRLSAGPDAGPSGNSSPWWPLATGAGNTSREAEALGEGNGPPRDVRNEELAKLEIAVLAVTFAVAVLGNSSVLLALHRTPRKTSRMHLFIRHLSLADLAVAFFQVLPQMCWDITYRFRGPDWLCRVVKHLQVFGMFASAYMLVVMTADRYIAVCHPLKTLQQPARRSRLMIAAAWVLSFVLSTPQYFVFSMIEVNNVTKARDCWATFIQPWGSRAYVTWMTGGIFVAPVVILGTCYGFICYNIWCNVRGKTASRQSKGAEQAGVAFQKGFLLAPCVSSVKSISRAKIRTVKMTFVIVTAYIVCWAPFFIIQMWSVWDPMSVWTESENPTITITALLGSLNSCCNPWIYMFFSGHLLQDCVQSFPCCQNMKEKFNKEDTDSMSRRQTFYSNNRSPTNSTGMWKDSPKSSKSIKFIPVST
Acetylcholinesterase (Homo sapiens), sequence (P22303 whole entry): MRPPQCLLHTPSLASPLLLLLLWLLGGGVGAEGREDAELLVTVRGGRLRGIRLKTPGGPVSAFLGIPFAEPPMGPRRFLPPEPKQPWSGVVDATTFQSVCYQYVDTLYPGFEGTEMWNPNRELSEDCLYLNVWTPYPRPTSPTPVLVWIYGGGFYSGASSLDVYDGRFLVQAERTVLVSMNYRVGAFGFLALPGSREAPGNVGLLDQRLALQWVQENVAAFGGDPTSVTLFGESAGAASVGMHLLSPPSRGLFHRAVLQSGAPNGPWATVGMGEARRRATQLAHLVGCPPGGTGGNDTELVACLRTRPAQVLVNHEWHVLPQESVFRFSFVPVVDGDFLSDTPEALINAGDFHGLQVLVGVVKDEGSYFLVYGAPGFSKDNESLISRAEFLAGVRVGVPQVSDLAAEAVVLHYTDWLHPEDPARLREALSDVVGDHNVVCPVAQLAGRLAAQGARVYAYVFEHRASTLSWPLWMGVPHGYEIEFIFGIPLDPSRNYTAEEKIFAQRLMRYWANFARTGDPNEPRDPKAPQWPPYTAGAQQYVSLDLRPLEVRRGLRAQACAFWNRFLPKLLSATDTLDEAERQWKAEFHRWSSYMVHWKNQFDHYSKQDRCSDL
5-hydroxytryptamine receptor 3A (Homo sapiens), sequence (P46098 whole entry): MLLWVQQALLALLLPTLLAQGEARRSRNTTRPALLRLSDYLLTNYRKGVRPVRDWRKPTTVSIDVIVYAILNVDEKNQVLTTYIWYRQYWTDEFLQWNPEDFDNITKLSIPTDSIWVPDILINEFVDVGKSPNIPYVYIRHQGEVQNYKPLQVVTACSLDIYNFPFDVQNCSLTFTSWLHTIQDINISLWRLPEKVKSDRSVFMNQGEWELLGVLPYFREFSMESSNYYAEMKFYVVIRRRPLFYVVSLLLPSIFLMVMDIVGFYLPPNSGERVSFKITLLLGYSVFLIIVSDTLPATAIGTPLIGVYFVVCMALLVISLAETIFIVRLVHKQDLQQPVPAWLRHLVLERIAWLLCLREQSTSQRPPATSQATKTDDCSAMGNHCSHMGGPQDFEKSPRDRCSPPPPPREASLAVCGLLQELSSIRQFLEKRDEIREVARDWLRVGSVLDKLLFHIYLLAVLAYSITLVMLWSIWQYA
Beta-2 adrenergic receptor (Homo sapiens), sequence (P07550 whole entry, looked up): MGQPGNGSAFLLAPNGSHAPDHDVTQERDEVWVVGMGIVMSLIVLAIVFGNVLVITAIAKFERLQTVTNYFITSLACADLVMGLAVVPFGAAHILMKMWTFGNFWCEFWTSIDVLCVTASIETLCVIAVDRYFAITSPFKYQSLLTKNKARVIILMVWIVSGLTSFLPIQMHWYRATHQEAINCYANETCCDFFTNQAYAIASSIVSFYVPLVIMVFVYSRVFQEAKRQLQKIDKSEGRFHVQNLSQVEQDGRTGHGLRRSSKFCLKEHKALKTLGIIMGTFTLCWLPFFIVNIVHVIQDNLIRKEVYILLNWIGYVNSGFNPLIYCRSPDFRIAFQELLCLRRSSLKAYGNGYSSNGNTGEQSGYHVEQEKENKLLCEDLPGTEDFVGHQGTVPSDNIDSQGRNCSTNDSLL
Histamine H2 receptor (Homo sapiens), sequence (P25021 whole entry): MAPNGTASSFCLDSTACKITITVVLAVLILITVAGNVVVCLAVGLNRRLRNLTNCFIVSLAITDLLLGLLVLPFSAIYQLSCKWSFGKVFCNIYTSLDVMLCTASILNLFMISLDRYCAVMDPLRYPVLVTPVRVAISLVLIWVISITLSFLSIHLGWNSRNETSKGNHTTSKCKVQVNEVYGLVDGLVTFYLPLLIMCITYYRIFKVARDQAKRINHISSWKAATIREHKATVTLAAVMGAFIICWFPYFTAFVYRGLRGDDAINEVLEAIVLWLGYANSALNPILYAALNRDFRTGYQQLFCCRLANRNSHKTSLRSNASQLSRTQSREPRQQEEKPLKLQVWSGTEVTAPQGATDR
Substance-P receptor (Homo sapiens), sequence (P25103 whole entry): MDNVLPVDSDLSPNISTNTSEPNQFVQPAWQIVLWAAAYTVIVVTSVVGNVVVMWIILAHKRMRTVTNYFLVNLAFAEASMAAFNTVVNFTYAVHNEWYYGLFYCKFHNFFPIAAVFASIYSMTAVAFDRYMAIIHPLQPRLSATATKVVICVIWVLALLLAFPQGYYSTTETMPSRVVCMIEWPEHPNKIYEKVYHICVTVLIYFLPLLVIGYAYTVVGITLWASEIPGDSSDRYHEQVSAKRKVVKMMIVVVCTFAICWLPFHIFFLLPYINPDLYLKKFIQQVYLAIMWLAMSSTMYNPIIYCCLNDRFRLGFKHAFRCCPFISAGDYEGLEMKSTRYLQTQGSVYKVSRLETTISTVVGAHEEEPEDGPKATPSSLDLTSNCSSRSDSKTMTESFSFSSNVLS
Cytochrome P450 3A4, sequence (P08684 whole entry): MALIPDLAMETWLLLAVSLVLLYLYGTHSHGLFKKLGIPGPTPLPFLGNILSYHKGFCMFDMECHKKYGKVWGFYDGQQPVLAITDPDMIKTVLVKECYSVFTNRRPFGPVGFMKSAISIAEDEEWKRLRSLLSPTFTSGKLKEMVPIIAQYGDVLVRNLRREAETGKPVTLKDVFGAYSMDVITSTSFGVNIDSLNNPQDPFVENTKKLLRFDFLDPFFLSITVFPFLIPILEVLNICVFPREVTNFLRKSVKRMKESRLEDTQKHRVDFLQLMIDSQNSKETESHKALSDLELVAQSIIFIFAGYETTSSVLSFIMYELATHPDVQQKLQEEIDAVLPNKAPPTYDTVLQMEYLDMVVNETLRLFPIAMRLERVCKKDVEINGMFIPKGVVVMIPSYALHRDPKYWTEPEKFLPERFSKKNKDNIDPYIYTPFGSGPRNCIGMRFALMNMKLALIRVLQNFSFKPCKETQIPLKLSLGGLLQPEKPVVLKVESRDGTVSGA
Histamine H1 receptor (Homo sapiens), sequence (P35367 whole entry): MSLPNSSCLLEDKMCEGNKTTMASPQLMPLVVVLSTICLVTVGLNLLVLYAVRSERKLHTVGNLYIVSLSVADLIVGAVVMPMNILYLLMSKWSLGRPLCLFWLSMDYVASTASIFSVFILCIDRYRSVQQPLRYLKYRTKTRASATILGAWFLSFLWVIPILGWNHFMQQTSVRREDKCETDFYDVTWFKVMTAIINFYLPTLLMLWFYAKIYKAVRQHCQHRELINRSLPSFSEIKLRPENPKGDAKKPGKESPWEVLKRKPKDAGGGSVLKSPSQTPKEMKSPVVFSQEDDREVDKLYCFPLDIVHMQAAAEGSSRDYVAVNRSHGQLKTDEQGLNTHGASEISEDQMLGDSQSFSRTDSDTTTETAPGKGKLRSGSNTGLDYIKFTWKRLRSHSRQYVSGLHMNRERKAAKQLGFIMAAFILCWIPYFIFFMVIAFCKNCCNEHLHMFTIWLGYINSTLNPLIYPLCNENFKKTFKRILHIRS

For `N#Cc1cc(S(=O)(=O)Nc2ncns2)ccc1Oc1ccc(-c2cccc(C(F)(F)F)c2)cc1-c1ccnc(CNCCC2CCNCC2)c1`, the half-life [1] was 0.66 h, the CL renal at 0.5 h [2] was 0.0012 mL/min/kg and the inhibition [3] was -1%. The inhibition [4] was -8%, the Vd [5] was 0.46 L/kg and the Activity [6] was -3%. For the same compound, the microsomal CLint [7] was less than 14.1 µL/min/mg, the Vd [8] was 0.59 L/kg and the inhibition [9] was 4%. It also gave a fraction unbound at 2 µM [10] of 0.001, an inhibition [11] of 15% and an Activity [12] of -4%. The Activity [13] was -2%, the Activity [14] was -34% and the Activity [15] was 0%. It also gave an inhibition [16] of 27%, a fraction unbound [17] of 0.00374 and a CL free [18] of 12989 mL/min/kg. For the same compound, the inhibition [19] was 24%, the Activity [20] was 4% and the inhibition [21] was 7%. It also gave an Activity [22] of 15%, an inhibition (Rattus norvegicus) of 35% and an IC50 (Cytochrome P450 3A4) of 1150 nM. The EC50 (Adenosine receptor A1) was 1430 nM, the inhibition [23] was -2% and the IC50 [24] was 108000 nM. It also gave a clearance [25] of 36.5 mL/min/kg, an Activity [26] of -4% and an inhibition (Homo sapiens) of 34%. The half-life [27] was 5.9 h and the inhibition [28] was 0%.
